Reference: paper PMC10288510 (Journal of the American Chemical Society, 2023)
Peptide text beside a SMILES is read from it.

Tests used:
[1] = CF assay: cargo dose-response with COSAN 2 as carrier; type: in vitro ADME; settings: for transport of cargo by COSAN 2 (in words): EYPC⊃CF liposomes, 4 μM COSAN 2, pH 7.4; for Et (transport efficiency = Ymax (pEC50)/f, f = 41.8): EYPC vesicles, 4 μM COSAN 2, n.a = no detectable activity, 10% error (SD)
[2] = CF assay: carrier-mediated heptaarginine; type: in vitro ADME; settings: EYPC⊃CF LUVs, 1 μM Trp-Arg7, pEC50 from EC50 in mM, 10% error (SD)
How it was run: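 Egg-yolk phosphatidylcholine LUVs (4 μM phospholipid) loaded with self-quenched carboxyfluorescein; efflux read as dequenching (λex 492 nm, λem 517 nm) over time. Carrier added at t = 50 s, Trp-Arg7 (1 μM) at 100 s, Triton X-100 lysis at 600 s for normalisation. Kinetics run across carrier concentrations; normalised traces converted to dose–response curves; Hill fit gives Ymax, EC50 and Ea.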

| Molecule | transport of cargo by COSAN 2 (in words) [1] | other results |
| --- | --- | --- |
| NCCCC[C@H](NC(=O)[C@H](CCCCN)NC(=O)[C@H](CCCCN)NC(=O)[C@@H](N)Cc1c[nH]c2ccccc12)C(=O)O [Trp-(Lys)3, tryptophan-trilysine] (H-WKKK-OH) | not transported |  |
| NCCCC[C@H](NC(=O)[C@H](CCCCN)NC(=O)[C@H](CCCCN)NC(=O)[C@H](CCCCN)NC(=O)[C@H](CCCCN)NC(=O)[C@H](CCCCN)NC(=O)[C@H](CCCCN)NC(=O)[C@@H](N)Cc1c[nH]c2ccccc12)C(=O)O [Trp-Lys7, tryptophan-heptalysine] (H-WKKKKKKK-OH) | efficient transport |  |
| protamine |  | Et (transport efficiency = Ymax (pEC50)/f, f = 41.8) [1]: 9.0 |
| O=C(O)CCCc1ccc2ccc3cccc4ccc1c2c34 [PyBu, pyrenebutyrate] |  | Ea (activator efficiency = Ymax (pEC50)/f, f = 20.6) [2]: 4.8 |
| phalloidin | not transported |  |
| polylysine |  | Et (transport efficiency = Ymax (pEC50)/f, f = 41.8) [1]: 10.0 |
| N[C@@H](Cc1c[nH]c2ccccc12)C(=O)NCC(=O)NCC(=O)NCC(=O)NCC(=O)NCC(=O)NCC(=O)O [Trp-Gly6, tryptophan-hexaglysine] (H-WGGGGGG-OH) | not transported |  |
| CC(C)C[C@H](NC(=O)[C@@H](NC(=O)[C@@H](N)Cc1ccc(O)cc1)[C@@H](C)O)C(=O)N[C@H](C(=O)N[C@H](C(=O)N[C@@H](CCCCN)C(=O)O)C(C)C)[C@@H](C)O [Tyr-Thr-Leu-Thr-Val-Lys, tyrosine-threonine-leucine-threonine-valine-lysine] (H-YTLTVK-OH) | not transported |  |
